From ChEMBL document CHEMBL1138673, “Bulky nonproteinogenic amino acids permit the design of very small and effective cationic antibacterial peptides” (2004)
≈ marks a conversion by molar mass, not a printed value. Square brackets hold non-standard residues; d marks the D form. Peptide text beside a SMILES is read from it. * marks the point of attachment. Phe(4-tBu) = CC(C)(C)c1ccc(C[C@H](N)C(=O)O)cc1; Bip = N[C@@H](Cc1ccc(-c2ccccc2)cc1)C(=O)O; tBuAla = CC(C)(C)C[C@H](N)C(=O)O; Cha = N[C@@H](CC1CCCCC1)C(=O)O; Tle = CC(C)(C)[C@H](N)C(=O)O; NHBn = c1ccc(CN*)cc1; OBn = c1ccc(CO*)cc1

What was measured:
Escherichia coli = assay: Minimum inhibitory concentration against Escherichia coli; type: functional
Summary of the method: (§1)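 E. coli ATCC 25922 or S. aureus ATCC 25923 grown to exponential phase in 2% Bacto Peptone water. Standard broth microdilution, inoculum 2 × 10^6 cfu/mL, in 1% Bacto Peptone water, overnight incubation at 37 °C. MIC read after incubation. Each peptide run in parallel from at least three independent dilutions, with gentamicin as internal standard.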

Staphylococcus aureus = assay: Minimum inhibitory concentration against Staphylococcus aureus; type: functional; summary of the method: as §1

Row | Structure (SMILES) | MIC (Escherichia coli) | MIC (Staphylococcus aureus)
1 | C[C@H](N)C(=O)N[C@@H](CCCN=C(N)N)C(=O)OCc1ccc(-c2ccccc2)cc1 | 300 µg/mL (≈ 729 µM) | 100 µg/mL (≈ 243 µM)
2 | NCCCC[C@H](N)CN[C@@H](Cc1c[nH]c2ccccc12)C(=O)OCc1ccccc1 | > 300 µg/mL | 150 µg/mL (≈ 367 µM)
3 | CC(C)(C)c1cc(C(C)(C)C)c2[nH]c(C(C)(C)C)c(C[C@H](N)C(=O)N[C@@H](CCCNC(=N)N)C(N)=O)c2c1 | > 150 µg/mL | 15 µg/mL (≈ 28.4 µM)
4 | NCCCC[C@H](N)C(=O)N[C@@H](Cc1c[nH]c2ccccc12)C(=O)OCc1ccccc1 (H-Lys-Trp-OBn) | > 200 µg/mL | 75 µg/mL (≈ 178 µM)
5 | NCCCC[C@H](N)C(=O)N[C@H](Cc1c[nH]c2ccccc12)C(=O)OCc1ccccc1 (H-Lys-[dW]-OBn) | > 200 µg/mL | 50 µg/mL (≈ 118 µM)
6 | NC(N)=NCCC[C@H](NC(=O)[C@@H](N)Cc1c[nH]c2ccccc12)C(=O)NCc1ccccc1 (H-Trp-Arg-NHBn) | > 300 µg/mL | 100 µg/mL (≈ 222 µM)
7 | NC(N)=NCCC[C@H](NC(=O)[C@@H](N)Cc1ccc(-c2ccccc2)cc1)C(=O)NCc1ccccc1 (H-[Bip]-Arg-NHBn) | > 50 µg/mL | 15 µg/mL (≈ 30.8 µM)
8 | NC(N)=NCCC[C@H](NC(=O)[C@@H](N)Cc1ccc(-c2ccccc2)cc1)C(=O)OCc1ccccc1 (H-[Bip]-Arg-OBn) | 150 µg/mL (≈ 308 µM) | 5 µg/mL (≈ 10.3 µM)
9 | COC(=O)[C@H](CCCN=C(N)N)NC(=O)[C@@H](N)Cc1ccc(-c2ccccc2)cc1 (H-[Bip]-Arg-OMe) | > 300 µg/mL | 150 µg/mL (≈ 365 µM)
10 | NC(N)=NCCC[C@H](NC(=O)[C@@H](N)CC1CCCCC1)C(=O)OCc1ccccc1 (H-[Cha]-Arg-OBn) | > 300 µg/mL | 100 µg/mL (≈ 239 µM)
11 | CC(C)(C)c1ccc(C[C@H](N)C(=O)N[C@@H](CCCN=C(N)N)C(=O)OCc2ccccc2)cc1 (H-[Phe(4-tBu)]-Arg-OBn) | 200 µg/mL (≈ 428 µM) | 25 µg/mL (≈ 53.5 µM)
12 | COC(=O)[C@H](CCCN=C(N)N)NC(=O)[C@@H](N)Cc1ccc(C(C)(C)C)cc1 (H-[Phe(4-tBu)]-Arg-OMe) | > 300 µg/mL | > 300 µg/mL
13 | CC(C)(C)[C@H](N)C(=O)N[C@@H](CCCN=C(N)N)C(=O)OCc1ccccc1 (H-[Tle]-Arg-OBn) | > 300 µg/mL | > 300 µg/mL
14 | CC(C)(C)C[C@H](N)C(=O)N[C@@H](CCCN=C(N)N)C(=O)OCc1ccccc1 (H-[tBuAla]-Arg-OBn) | > 300 µg/mL | > 300 µg/mL

The next lines start with the values.

Row | MIC (Escherichia coli) | MIC (Staphylococcus aureus) | Structure (SMILES)
15 | 50 µg/mL (≈ 88.7 µM) | 5 µg/mL (≈ 8.87 µM) | NC(N)=NCCC[C@H](NC(=O)[C@@H](N)Cc1ccc(-c2ccccc2)cc1)C(=O)OCc1ccc(-c2ccccc2)cc1
16 | 50 µg/mL (≈ 87.7 µM) | 7.5 µg/mL (≈ 13.2 µM) | CC(C)NC(=O)[C@H](CCCN=C(N)N)NC(=O)[C@@H](N)Cc1c(C(C)(C)C)[nH]c2c(C(C)(C)C)cc(C(C)(C)C)cc12
17 | 100 µg/mL (≈ 205 µM) | 12.5 µg/mL (≈ 25.6 µM) | NC(N)=NCCC[C@H](NC(=O)[C@@H](N)Cc1ccccc1)C(=O)OCc1ccc(-c2ccccc2)cc1
18 | 10 µg/mL (≈ 16.2 µM) | 2.5 µg/mL (≈ 4.05 µM) | CC(C)(C)c1cc(C(C)(C)C)c2[nH]c(C(C)(C)C)c(C[C@H](N)C(=O)N[C@@H](CCCNC(=N)N)C(=O)NCc3ccccc3)c2c1
19 | 30 µg/mL (≈ 55.3 µM) | 5 µg/mL (≈ 9.21 µM) | COC(=O)[C@H](CCCNC(=N)N)NC(=O)[C@@H](N)Cc1c(C(C)(C)C)[nH]c2c(C(C)(C)C)cc(C(C)(C)C)cc12
20 | 150 µg/mL (≈ 294 µM) | 20 µg/mL (≈ 39.2 µM) | NC(N)=NCCC[C@H](NC(=O)[C@@H](N)Cc1c2ccccc2cc2ccccc12)C(=O)NCc1ccccc1
